Results from ChEMBL document CHEMBL4138139, “Discovery of VU6005649, a CNS Penetrant mGlu7/8 Receptor PAM Derived from a Series of Pyrazolo[1,5-a]pyrimidines” (ACS Med Chem Lett, 2017).

Tests used:
[1] = Brain to plasma partition coefficient, Kp of the compound in Sprague-Dawley rat at 0.2 to […], iv administered as cassette dose measured at […] post dose by LC-MS/MS analysis; type: ADME, organism-based; details: brain and plasma
[2] = target: T1, Cytochrome P450 1A2 (Homo sapiens, UniProt P05177); assay: Inhibition of CYP1A2 in human liver microsomes using phenacetin as substrate preincubated for 15 mins followed by NADPH addition measured after 8 mins by LC-MS/MS analysis; type: ADME
T1 sequence (P05177 whole entry): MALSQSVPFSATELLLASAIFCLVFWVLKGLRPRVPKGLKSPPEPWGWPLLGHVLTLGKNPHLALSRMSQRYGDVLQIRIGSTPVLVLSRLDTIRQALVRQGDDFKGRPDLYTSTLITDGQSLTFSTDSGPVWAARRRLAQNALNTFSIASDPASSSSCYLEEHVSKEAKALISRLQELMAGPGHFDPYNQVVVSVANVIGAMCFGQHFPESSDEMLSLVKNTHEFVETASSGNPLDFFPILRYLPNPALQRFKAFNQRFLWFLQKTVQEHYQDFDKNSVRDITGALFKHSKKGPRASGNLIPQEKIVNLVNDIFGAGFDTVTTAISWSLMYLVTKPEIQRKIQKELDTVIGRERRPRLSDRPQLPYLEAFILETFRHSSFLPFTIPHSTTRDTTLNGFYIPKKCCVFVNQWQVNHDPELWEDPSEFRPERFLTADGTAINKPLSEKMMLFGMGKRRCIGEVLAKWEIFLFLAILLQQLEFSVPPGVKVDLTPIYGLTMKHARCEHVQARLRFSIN

[3] = target: Adenosine receptor A1 (Homo sapiens) (UniProt P30542); assay: Displacement of [3H] DPCPX from full length human recombinant A1 receptor expressed in CHOK1 cell membranes at 10 uM after 90 mins by scintillation counting method relative to control
Summary of the method: (§1)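 Single-concentration screen at 10 μM in an outsourced profiling panel of 68 GPCRs, ion channels and transporters. Activity read out as percent inhibition of specific radioligand binding.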

[4] = target: Adenosine receptor A3 (Homo sapiens) (UniProt P0DMS8); assay: Displacement of [125I] AB-MECA from full length human recombinant A3 receptor expressed in CHOK1 cell membranes at 10 uM after 60 mins by scintillation counting method relative to control; summary of the method: as §1
[5] = target: B1 bradykinin receptor (Homo sapiens) (UniProt P46663); assay: Displacement of [3H]kallidin (des-Arg10, Leu9) from recombinant human bradykinin B1 receptor expressed in CHOK1 cell membranes at 10 uM measured after 60 mins by scintillation counting method relative to control
Summary of the method: (§2)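 Single-concentration screen at 10 μM within a commercial lead-profiling panel of 68 GPCRs, ion channels and transporters. Activity read as percent inhibition of specific radioligand binding to each target.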

[6] = target: B2 bradykinin receptor (Homo sapiens) (UniProt P30411); assay: Displacement of [3H] bradykinin from recombinant human bradykinin B2 receptor expressed in rat Chem1 cell membranes at 10 uM measured after 60 mins by scintillation counting method relative to control; summary of the method: as §1
[7] = target: D(3) dopamine receptor (Homo sapiens) (UniProt P35462); assay: Displacement of [3H] spiperone from recombinant human D3 receptor expressed in CHO cell membranes at 10 uM after 120 mins by scintillation counting method relative to control; summary of the method: as §2
[8] = target: Endothelin-1 receptor (Homo sapiens) (UniProt P25101); assay: Displacement of [125I] endothelin-1 from recombinant human ETA receptor expressed in CHOK1 cell membranes at 10 uM after 120 mins by scintillation counting method relative to control; summary of the method: as §1
[9] = target: Gamma-aminobutyric acid type B receptor subunit 1 (Homo sapiens) (UniProt Q9UBS5); assay: Displacement of [3H] CGP-54626 from recombinant human GABAB isoform 1a receptor expressed in CHOK1 cell membranes at 10 uM after 180 mins by scintillation counting method relative to control; summary of the method: as §1
[10] = target: Histamine H2 receptor (Homo sapiens) (UniProt P25021); assay: Displacement of [125I] aminopotentidine from recombinant human H2 receptor expressed in CHOK1 cell membranes at 10 uM after 120 mins by scintillation counting method relative to control; summary of the method: as §1
[11] = target: Histamine H3 receptor (Homo sapiens) (UniProt Q9Y5N1); assay: Displacement of [3H] N-alpha-methylhistamine from recombinant human H3 receptor expressed in CHOK1 cell membranes at 10 uM after 120 mins by scintillation counting method relative to control; summary of the method: as §1
[12] = target: Cysteinyl leukotriene receptor 1 (Homo sapiens) (UniProt Q9Y271); assay: Displacement of [3H] LTD4 from recombinant human CysLT1 receptor expressed in CHOK1 cell membranes at 10 uM after 30 mins by scintillation counting method relative to control; summary of the method: as §1
[13] = target: Neuropeptide Y receptor type 2 (Homo sapiens) (UniProt P49146); assay: Displacement of [125I] Peptide YY from Y2 receptor in human KAN-TS cell membrane at 10 uM after 120 mins by scintillation counting method relative to control; type: cell membranes; summary of the method: as §1
[14] = target: Delta-type opioid receptor (Homo sapiens) (UniProt P41143); assay: Displacement of [3H] naltrindole from recombinant human delta opioid receptor expressed in HEK293 cell membranes at 10 uM after 60 mins by scintillation counting method relative to control; summary of the method: as §1
[15] = target: Platelet-activating factor receptor (Homo sapiens) (UniProt P25105); assay: Displacement of [3H] PAF from human platelet activating factor receptor at 10 uM after 180 mins by scintillation counting method relative to control; summary of the method: as §1
[16] = organism: Oryctolagus cuniculus; assay: Inhibition of rabbit P2X receptor at 10 uM relative to control; summary of the method: as §2
[17] = target: Sodium-dependent dopamine transporter (Homo sapiens) (UniProt Q01959); assay: Displacement of [125I] RTI-55 from full length human recombinant DAT expressed in CHO cell membranes at 10 uM after 180 mins by scintillation counting method relative to control; summary of the method: as §1
[18] = target: Glucocorticoid receptor (Homo sapiens) (UniProt P04150); assay: Displacement of [3H] dexamethasone from full length human recombinant glucocorticoid receptor expressed in insect cells at 10 uM after 24 hrs by scintillation counting method relative to control; summary of the method: as §1
[19] = organism: Mus musculus; assay: Displacement of [3H] PDBu from phorbol ester receptor in ICR mouse brain membranes at 10 uM after 60 mins by scintillation counting method relative to control; type: cell membranes; details: Membrane; summary of the method: as §1
[20] = target: L-type calcium channel, dihydropyridine site (Rattus norvegicus, UniProt P22002+P27732+Q02485); assay: Inhibition of rat L-type calcium channel dihydropyridine site at 10 uM relative to control; type: protein assay
[21] = organism: Rattus norvegicus; assay: Inhibition of rat N-type calcium channel at 10 uM relative to control; summary of the method: as §2
[22] = target: Metabotropic glutamate receptor 1 (Rattus norvegicus, UniProt P23385); assay: Negative allosteric modulation of rat mGlu1 receptor expressed in HEK cells assessed as decrease in glutamate-induced thallium flux incubated for 142 secs followed by glutamate addition measured after 120 secs by Fluo4-AM dye based fluorescence assay; type: functional, cell-based
[23] = target: Metabotropic glutamate receptor 2 (Rattus norvegicus, UniProt P31421); assay: Negative allosteric modulation of rat mGlu2 receptor expressed in HEK cells assessed as decrease in glutamate-induced thallium flux incubated for 142 secs followed by glutamate addition measured after 120 secs by Fluo4-AM dye based fluorescence assay; type: functional, cell-based
Sequence of Metabotropic glutamate receptor 2 (P31421 whole entry): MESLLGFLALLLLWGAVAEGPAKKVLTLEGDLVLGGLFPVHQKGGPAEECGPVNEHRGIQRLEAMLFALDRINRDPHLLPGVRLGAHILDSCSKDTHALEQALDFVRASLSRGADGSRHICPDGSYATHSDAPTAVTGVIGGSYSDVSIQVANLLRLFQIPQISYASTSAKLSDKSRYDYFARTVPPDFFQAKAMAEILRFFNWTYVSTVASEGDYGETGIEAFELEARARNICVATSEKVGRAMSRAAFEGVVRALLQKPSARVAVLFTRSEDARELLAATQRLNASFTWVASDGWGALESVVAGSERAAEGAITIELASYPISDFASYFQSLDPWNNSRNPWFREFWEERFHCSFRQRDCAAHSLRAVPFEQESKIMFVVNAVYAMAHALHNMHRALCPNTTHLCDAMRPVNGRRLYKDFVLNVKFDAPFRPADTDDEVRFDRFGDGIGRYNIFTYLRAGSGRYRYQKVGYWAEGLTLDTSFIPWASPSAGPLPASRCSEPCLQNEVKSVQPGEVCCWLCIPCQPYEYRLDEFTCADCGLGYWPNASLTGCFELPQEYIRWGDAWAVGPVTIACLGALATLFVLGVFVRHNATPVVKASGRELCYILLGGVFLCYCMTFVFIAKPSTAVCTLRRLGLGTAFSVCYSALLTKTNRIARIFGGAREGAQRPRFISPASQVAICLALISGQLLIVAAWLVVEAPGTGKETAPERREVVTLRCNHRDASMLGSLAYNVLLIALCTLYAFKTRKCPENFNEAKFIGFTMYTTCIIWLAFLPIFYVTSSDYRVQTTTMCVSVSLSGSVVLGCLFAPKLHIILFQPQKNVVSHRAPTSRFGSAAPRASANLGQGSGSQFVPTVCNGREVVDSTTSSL

Sequence of Endothelin-1 receptor (Homo sapiens) (P25101 whole entry, canonical isoform): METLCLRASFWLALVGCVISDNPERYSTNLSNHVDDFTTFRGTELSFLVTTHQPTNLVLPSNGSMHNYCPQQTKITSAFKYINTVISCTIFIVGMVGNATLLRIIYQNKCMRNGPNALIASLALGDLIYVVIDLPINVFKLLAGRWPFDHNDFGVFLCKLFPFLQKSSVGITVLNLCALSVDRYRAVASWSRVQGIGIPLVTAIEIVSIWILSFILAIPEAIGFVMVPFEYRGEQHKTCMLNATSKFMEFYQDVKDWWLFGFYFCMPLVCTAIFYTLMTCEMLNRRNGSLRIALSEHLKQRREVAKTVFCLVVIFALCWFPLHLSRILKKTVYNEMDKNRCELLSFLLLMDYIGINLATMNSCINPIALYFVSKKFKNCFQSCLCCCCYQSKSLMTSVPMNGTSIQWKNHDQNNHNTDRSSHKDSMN
Sequence of Cysteinyl leukotriene receptor 1 (Homo sapiens) (Q9Y271 whole entry): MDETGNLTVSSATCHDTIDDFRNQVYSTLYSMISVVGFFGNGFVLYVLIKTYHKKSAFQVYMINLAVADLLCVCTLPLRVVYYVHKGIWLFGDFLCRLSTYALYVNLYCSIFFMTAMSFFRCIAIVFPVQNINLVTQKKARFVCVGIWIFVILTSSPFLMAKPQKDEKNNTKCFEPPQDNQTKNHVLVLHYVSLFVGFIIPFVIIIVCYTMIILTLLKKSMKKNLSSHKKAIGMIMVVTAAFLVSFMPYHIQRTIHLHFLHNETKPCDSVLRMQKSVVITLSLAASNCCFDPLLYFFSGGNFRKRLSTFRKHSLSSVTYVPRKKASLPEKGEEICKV
Sequence of Glucocorticoid receptor (Homo sapiens) (P04150 whole entry): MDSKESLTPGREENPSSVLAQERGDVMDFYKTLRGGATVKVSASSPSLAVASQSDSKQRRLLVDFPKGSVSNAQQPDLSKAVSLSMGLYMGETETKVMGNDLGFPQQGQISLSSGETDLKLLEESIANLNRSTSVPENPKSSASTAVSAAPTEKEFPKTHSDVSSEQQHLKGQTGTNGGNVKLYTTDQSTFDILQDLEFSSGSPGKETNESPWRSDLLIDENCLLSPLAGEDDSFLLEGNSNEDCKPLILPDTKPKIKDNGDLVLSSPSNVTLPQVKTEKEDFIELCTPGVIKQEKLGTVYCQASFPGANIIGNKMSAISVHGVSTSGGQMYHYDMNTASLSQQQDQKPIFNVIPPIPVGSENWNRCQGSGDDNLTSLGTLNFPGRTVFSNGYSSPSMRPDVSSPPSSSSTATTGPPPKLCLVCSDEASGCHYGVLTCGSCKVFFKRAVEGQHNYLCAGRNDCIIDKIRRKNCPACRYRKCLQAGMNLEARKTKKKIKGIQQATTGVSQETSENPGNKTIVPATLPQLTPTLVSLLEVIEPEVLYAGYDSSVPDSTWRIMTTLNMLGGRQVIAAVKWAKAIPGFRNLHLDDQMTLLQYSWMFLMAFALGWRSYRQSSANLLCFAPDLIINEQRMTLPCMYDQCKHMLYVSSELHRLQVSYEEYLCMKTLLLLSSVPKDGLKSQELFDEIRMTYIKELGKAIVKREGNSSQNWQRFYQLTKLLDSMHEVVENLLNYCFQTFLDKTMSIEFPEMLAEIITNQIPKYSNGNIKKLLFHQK
Sequence of Adenosine receptor A1 (Homo sapiens) (P30542 whole entry): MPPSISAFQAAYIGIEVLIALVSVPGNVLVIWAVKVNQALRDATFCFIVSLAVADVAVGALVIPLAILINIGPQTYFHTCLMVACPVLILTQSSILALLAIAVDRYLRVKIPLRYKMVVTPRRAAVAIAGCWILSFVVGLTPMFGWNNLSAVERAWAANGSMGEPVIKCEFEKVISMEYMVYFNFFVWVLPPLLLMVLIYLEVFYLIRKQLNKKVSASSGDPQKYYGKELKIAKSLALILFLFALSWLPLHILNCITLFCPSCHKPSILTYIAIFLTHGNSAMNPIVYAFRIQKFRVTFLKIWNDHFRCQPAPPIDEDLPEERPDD
Sequence of D(3) dopamine receptor (Homo sapiens) (P35462 whole entry): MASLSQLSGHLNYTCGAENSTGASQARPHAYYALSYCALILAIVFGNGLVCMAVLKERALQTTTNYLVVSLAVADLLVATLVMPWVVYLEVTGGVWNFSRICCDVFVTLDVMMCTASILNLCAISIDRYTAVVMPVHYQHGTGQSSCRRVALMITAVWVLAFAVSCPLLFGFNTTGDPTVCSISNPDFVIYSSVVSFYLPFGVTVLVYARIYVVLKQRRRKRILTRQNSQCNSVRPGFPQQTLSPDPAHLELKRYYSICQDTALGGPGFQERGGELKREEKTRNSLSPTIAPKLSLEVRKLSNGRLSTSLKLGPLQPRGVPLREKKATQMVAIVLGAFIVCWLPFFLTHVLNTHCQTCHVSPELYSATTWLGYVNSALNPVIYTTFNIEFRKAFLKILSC
Sequence of Adenosine receptor A3 (Homo sapiens) (P0DMS8 whole entry): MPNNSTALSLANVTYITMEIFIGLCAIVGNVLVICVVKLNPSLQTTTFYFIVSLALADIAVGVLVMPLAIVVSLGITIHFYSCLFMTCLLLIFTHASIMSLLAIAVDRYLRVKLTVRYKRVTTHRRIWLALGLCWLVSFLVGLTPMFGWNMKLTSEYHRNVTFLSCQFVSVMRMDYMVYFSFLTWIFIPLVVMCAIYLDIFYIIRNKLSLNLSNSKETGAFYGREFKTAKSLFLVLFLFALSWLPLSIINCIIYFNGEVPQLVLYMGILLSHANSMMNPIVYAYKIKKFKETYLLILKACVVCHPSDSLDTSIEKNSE
Sequence of Gamma-aminobutyric acid type B receptor subunit 1 (Homo sapiens) (Q9UBS5 whole entry, canonical isoform): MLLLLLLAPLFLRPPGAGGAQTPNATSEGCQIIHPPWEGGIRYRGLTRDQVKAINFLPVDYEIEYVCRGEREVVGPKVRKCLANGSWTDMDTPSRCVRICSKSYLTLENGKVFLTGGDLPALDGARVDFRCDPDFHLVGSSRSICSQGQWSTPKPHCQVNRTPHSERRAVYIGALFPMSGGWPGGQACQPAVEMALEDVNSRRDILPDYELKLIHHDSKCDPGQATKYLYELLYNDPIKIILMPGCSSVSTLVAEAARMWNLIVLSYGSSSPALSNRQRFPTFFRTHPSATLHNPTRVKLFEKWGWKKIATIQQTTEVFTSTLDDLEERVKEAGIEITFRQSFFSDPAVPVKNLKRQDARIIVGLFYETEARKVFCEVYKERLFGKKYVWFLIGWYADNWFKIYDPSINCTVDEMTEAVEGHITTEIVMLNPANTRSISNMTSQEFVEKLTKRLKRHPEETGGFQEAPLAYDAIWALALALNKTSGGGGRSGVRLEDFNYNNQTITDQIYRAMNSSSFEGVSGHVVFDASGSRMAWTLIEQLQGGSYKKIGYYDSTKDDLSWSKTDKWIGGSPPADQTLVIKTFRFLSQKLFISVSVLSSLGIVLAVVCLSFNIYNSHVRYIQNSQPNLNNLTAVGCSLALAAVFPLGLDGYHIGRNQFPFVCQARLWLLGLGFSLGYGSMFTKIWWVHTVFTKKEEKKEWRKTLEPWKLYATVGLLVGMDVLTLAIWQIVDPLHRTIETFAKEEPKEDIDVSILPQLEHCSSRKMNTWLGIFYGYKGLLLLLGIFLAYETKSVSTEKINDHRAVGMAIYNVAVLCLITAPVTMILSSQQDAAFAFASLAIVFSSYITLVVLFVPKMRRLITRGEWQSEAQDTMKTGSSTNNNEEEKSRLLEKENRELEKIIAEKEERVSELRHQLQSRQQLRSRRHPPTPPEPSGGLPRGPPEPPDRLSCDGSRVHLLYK
Sequence of Histamine H3 receptor (Homo sapiens) (Q9Y5N1 whole entry): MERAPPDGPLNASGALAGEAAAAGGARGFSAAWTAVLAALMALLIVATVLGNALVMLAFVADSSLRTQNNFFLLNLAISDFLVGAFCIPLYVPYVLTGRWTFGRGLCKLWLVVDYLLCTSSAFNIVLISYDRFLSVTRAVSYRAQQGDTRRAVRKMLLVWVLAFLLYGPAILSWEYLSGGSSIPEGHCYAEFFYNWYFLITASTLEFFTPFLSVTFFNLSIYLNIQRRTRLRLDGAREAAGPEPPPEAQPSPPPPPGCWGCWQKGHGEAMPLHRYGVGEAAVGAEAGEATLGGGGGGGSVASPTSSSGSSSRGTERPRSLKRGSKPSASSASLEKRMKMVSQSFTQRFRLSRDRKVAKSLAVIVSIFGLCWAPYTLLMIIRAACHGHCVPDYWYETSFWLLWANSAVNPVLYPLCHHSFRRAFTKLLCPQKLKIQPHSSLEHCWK

COc1ccc(-c2c(C)nn3c(C(F)(F)F)cc(C)nc23)c(F)c1F
Kp at […] [1]: 4.3 | IC50 [2]: 3.08 µM | inhibition [3]: < 50% | inhibition [4]: < 50% | inhibition [5]: < 50% | inhibition [6]: < 50% | inhibition [7]: < 50% | inhibition [8]: < 50% | inhibition [9]: < 50% | inhibition [10]: < 50% | inhibition [11]: < 50% | inhibition [12]: < 50% | inhibition [13]: < 50% | inhibition [14]: < 50% | inhibition [15]: < 50% | inhibition [16]: < 50% | inhibition [17]: < 50% | inhibition [18]: < 50% | inhibition [19]: < 50% | inhibition at 10 µM [20]: < 50% | inhibition [21]: < 50% | IC50 [22]: > 10 µM | IC50 [23]: > 10 µM
